In ChEMBL document CHEMBL2375283, “Design and synthesis of 1-aryl-5-anilinoindazoles as c-Jun N-terminal kinase inhibitors” (Bioorg Med Chem Lett, 2013):

Assays:
[1] = target: Mitogen-activated protein kinase 10 (Homo sapiens, UniProt P53779); experiment: Inhibition of JNK3 (unknown origin)-mediated ATF2 Thr71 phosphorylation by HTRF assay
How it was run: (§1)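 The kinase reaction used biotinylated ATF2 substrate with ATP. The phospho-Thr71-ATF2 product was detected by HTRF with a Europium-cryptate labeled anti-phospho-Thr71-ATF2 antibody. IC50 values are averages of two or more experiments.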

Homo sapiens = species: Homo sapiens; experiment: Selectivity ratio of IC50 for JNK1 (unknown origin) to IC50 for JNK3 (unknown origin)
[2] = Half life in human liver microsomes; assay type: ADME, Microsome
[3] = Drug uptake in C57BL6 mouse brain at 10 mg/kg, ip after 2 hrs; assay type: ADME, organism-based; design: dose 10 mg/kg, route intraperitoneal; settings: read-out: Drug uptake
How it was run: (§2)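 C57Bl6 mice (n = 3) were given 10 mg/kg intraperitoneally. Blood and brain were collected 2 h later, and plasma was frozen at −80 °C. Plasma (1:5 v/v) and brain (1:5 w/v) were mixed with acetonitrile, and brain was probe-sonicated. Drug levels were measured by LC–MS/MS against standards prepared in plasma or in blank brain matrix.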

[4] = Plasma clearance in Sprague-Dawley rat at 1 mg/kg, iv and 2 mg/kg, po; assay type: ADME, organism-based
How it was run: (§3)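 Rats received compound intravenously at 1 mg/kg or by oral gavage at 2 mg/kg. Blood was sampled at 5, 15 and 30 min and at 1, 2, 4, 6 and 8 h into EDTA tubes, and plasma was obtained by centrifugation. Plasma proteins were precipitated with acetonitrile, and drug levels were quantified by LC–MS/MS.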

[5] = target: Mitogen-activated protein kinase 8 (Homo sapiens, UniProt P45983); experiment: Inhibition of JNK1 (unknown origin)-mediated ATF2 Thr71 phosphorylation by HTRF assay; how it was run: as §1
[6] = Oral bioavailability in Sprague-Dawley rat at 2 mg/kg; assay type: ADME, organism-based; settings: in vivo; how it was run: as §3
[7] = Half life in rat liver microsomes; assay type: ADME, Microsome
[8] = AUC in Sprague-Dawley rat at 1 mg/kg, iv and 2 mg/kg, po; assay type: ADME, organism-based; settings: plasma; how it was run: as §3
[9] = Plasma concentration in C57BL6 mouse at 10 mg/kg, ip after 2 hrs; assay type: ADME, organism-based; design: dose 10 mg/kg, route intraperitoneal; how it was run: as §2
[10] = Half life in Sprague-Dawley rat at 1 mg/kg, iv and 2 mg/kg, po; assay type: ADME, organism-based; settings: in vivo; how it was run: as §3
[11] = target: Mitogen-activated protein kinase 10 (Rattus norvegicus, UniProt P49187); experiment: Inhibition of JNK3-mediated c-Jun phosphorylation in rat INS-1 cells after 3 hrs by ELISA; assay type: cell-based, INS1
Mitogen-activated protein kinase 10 (Rattus norvegicus, UniProt P49187), sequence (P49187 whole entry): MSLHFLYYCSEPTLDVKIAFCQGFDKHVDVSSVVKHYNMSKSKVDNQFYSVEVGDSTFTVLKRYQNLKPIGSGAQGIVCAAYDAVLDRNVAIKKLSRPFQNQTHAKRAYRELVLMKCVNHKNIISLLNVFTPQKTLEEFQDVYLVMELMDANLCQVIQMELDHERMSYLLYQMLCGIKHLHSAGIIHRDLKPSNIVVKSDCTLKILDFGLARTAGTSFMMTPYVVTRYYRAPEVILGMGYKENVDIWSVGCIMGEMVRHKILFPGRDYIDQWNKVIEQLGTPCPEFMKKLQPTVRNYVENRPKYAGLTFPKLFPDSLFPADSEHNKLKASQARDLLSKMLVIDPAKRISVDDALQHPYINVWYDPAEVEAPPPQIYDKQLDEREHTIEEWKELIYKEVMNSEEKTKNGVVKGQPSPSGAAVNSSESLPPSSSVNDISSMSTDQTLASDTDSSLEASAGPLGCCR

Mitogen-activated protein kinase 8, sequence (P45983 whole entry): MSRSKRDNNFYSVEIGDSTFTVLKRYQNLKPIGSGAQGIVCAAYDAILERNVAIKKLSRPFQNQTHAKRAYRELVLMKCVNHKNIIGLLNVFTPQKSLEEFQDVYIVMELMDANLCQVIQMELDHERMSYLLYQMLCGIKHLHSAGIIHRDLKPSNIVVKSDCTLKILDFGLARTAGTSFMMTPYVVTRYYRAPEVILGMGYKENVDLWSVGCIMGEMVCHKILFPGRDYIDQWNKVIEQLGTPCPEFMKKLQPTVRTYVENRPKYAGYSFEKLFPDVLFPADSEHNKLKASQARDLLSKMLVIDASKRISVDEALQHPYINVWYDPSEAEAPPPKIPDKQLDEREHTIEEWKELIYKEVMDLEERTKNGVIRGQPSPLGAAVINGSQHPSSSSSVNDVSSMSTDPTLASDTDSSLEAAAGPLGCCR
Mitogen-activated protein kinase 10 (Homo sapiens, UniProt P53779), sequence (P53779 whole entry): as the sequence (P49187 whole entry) above, with H27Q, S32Y, V33I, V34A counted along it

| SMILES | IC50 [1] | Ratio IC50 (Homo sapiens) | half-life [2] | concentration at 2 h [3] | clearance [4] | IC50 [5] | bioavailability [6] | half-life [7] | AUC [8] | concentration at 2 h [9] | half-life [10] | IC50 [11] |
| --- | --- | --- | --- | --- | --- | --- | --- | --- | --- | --- | --- | --- |
| COc1ccccc1Nc1ccc2c(cnn2-c2cccc(C(=O)NCCCN3CCOCC3)c2)c1 | 0.043 µM | 5 |  |  |  |  |  |  |  |  |  |  |
| O=C(NCCCN1CCOCC1)c1cccc(-n2ncc3cc(Nc4ccccc4Cl)ccc32)c1 | 0.015 µM | 5 | 8.6 min | 570 nM | 123 mL/min/kg | 0.41 µM | 6% | 5.6 min | 0.01 µM·h | 280 nM | 30 min |  |
| Cc1cccc(Nc2ccc3c(cnn3-c3cccc(C(=O)NCCN4CCN(C5CCC5)CC4)c3)c2)c1Cl | 0.04 µM | 5 |  | 3900 nM | 25 mL/min/kg | 0.97 µM | 27% |  | 0.72 µM·h | 1200 nM | 198 min |  |
| O=C(NCCCN1CCOCC1)c1cccc(-n2ncc3cc(Nc4ccccc4F)ccc32)c1 | 0.022 µM | 5 |  |  |  |  |  |  |  |  |  |  |
| O=C(NCCN1CCOCC1)c1cccc(-n2ncc3cc(Nc4ccccn4)ccc32)c1 | 1.4 µM | 5 |  |  |  | 7.1 µM |  |  |  |  |  |  |
| COc1cc(NC(=O)c2cccc(-n3ncc4cc(Nc5ccccc5Cl)ccc43)c2)cc(OC)c1OC | 0.012 µM | 5 |  |  |  | 0.093 µM |  |  |  |  |  |  |
| O=C(NCCN1CCOCC1)c1cccc(-n2ncc3cc(Nc4ccccc4Cl)ccc32)c1 | 0.054 µM | 5 |  | 550 nM |  | 0.75 µM |  |  |  | 560 nM |  | 4.1 µM |
| O=C(NCCN1CCOCC1)c1cccc(-n2ncc3cc(Nc4ccccc4Cl)ccc32)n1 | 0.64 µM | 10 |  |  |  | 7.01 µM |  |  |  |  |  |  |
| Cc1cccc(CC(=O)Nc2cnn(-c3cccc(C(=O)NC4CCOC(C)(C)C4)c3)c2)c1 (stereo not given) | 1.1 µM | > 25 |  |  |  | ≥ 20 µM |  |  |  |  |  |  |
| COc1cc(NC(=O)c2cccc(-n3ncc4cc(Nc5ccccc5C)ccc43)c2)cc(OC)c1OC | 0.059 µM | 5 |  |  |  |  |  |  |  |  |  |  |
| Cc1cccc(NC(=O)c2cccc(-n3ncc4cc(Nc5ccccc5F)ccc43)c2)c1 | 0.12 µM | 5 | 8.9 min | 30 nM | 79 mL/min/kg | 0.47 µM | 7% | 6 min | 0.5 µM·h | 350 nM | 18 min |  |
| COc1cc(NC(=O)c2cccc(-n3ncc4cc(Nc5ccccc5)ccc43)c2)cc(OC)c1OC | 0.024 µM | 10 | 12.8 min |  |  | 0.2 µM |  | 5.8 min |  |  |  |  |
| Cc1cccc(NC(=O)c2cccc(-n3ncc4cc(Nc5ccccc5C)ccc43)c2)c1 | 0.25 µM | 5 |  |  |  |  |  |  |  |  |  |  |
| Cc1cc(NC(=O)c2cccc(-n3ncc4cc(Nc5ccccc5F)ccc43)c2)ccc1N1CCOCC1 | 0.038 µM | 5 |  |  |  | 0.17 µM |  |  |  |  |  |  |
| CCOc1ccc(NC(=O)c2cccc(-n3ncc4cc(Nc5ccccc5F)ccc43)c2)cc1OC | 0.046 µM | 5 |  |  |  | 0.43 µM |  |  |  |  |  |  |
| O=C(NCCN1CCOCC1)c1ccnc(-n2ncc3cc(Nc4ccccc4Cl)ccc32)c1 | 0.12 µM | 10 |  | 1400 nM | 54 mL/min/kg | 2.3 µM | 5% |  | 0.01 µM·h | 530 nM | 30 min | 5.3 µM |
| CN1CCN(CCNC(=O)c2cncc(-n3ncc4cc(Nc5c(Cl)cccc5Cl)ccc43)c2)CC1 | 0.11 µM | 10 |  |  |  |  |  |  |  |  |  |  |
| O=C(NCCCN1CCOCC1)c1ccc(-n2ncc3cc(Nc4ccccc4Cl)ccc32)cc1 | 0.033 µM |  |  | 690 nM |  | 0.92 µM |  |  |  | 240 nM |  | ≥ 20 µM |
| Cc1cc(NC(=O)c2cccc(-n3ncc4cc(Nc5ccccc5Cl)ccc43)c2)ccc1N1CCOCC1 | 0.032 µM | 5 |  |  |  | 0.16 µM |  |  |  |  |  |  |
| O=C(NCCO)c1cccc(-n2ncc3cc(Nc4ccccc4Cl)ccc32)c1 | 0.035 µM | 5 |  |  |  | 0.8 µM |  |  |  |  |  | ≥ 20 µM |
| COc1cc(NC(=O)c2cccc(-n3ncc4cc(Nc5ccccc5F)ccc43)c2)cc(OC)c1OC | 0.009 µM | 5 |  | 50 nM | 57 mL/min/kg | 0.073 µM | 5% |  | 0.05 µM·h | 790 nM | 90 min |  |
| COc1cc(NC(=O)c2cccc(-n3cc(Nc4nc5ccccc5[nH]4)cn3)c2)cc(OC)c1OC | > 20 µM |  |  |  |  |  |  |  |  |  |  |  |
| O=C(NCCN1CCOCC1)c1cccc(-n2ncc3cc(Nc4ccccc4)cnc32)c1 | 0.17 µM | 10 |  |  |  | 1.2 µM |  |  |  |  |  |  |
| O=C(NCCN1CCOCC1)c1cccc(-n2ncc3cc(Nc4ccccc4Cl)ncc32)c1 | 0.08 µM | 10 |  |  |  | 1.3 µM |  |  |  |  |  |  |
| O=C(NCCN1CCOCC1)c1cccc(-n2ncc3cc(Nc4c(Cl)cccc4Cl)ccc32)c1 | 0.077 µM | 5 |  |  |  | 1.38 µM |  |  |  |  |  |  |
| CN1CCN(CCNC(=O)c2cccc(-n3ncc4cc(Nc5c(Cl)cccc5Cl)ccc43)c2)CC1 | 0.05 µM | 5 |  | 810 nM | 34 mL/min/kg | 1.2 µM | 20% |  | 0.38 µM·h | 2120 nM | 120 min |  |
| O=C(NCCN1CCOCC1)c1cc(-n2ncc3cc(Nc4c(Cl)cccc4Cl)ccc32)ccn1 | 0.64 µM | 10 |  |  |  |  |  |  |  |  |  |  |
| NC(=O)c1cccc(-n2ncc3cc(Nc4ccccc4F)ccc32)c1 | 0.063 µM | 5 |  |  |  | 0.73 µM |  |  |  |  |  |  |
